Assay outcomes (PubChem BioAssay)
An excerpt weighted towards active compounds, which were near 3% of everything screened.
Yeast superoxide: caloric restriction mimetics inhibiting age-related superoxide in yeast. S. cerevisiae aged cells, superoxide DHE fluorescence; stronger effect = lower value. superoxide response (% of plate mean), % at 10 µM. 0.18% of 330,000 active. AID 2690;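 active = superoxide response under a set limit, about three screen SD below normal, cut at about 65% in these data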;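 also: yeast aged for seven days with compound at 30 °C before DHE staining; 100% = average MFI of all compound-treated wells on the plate with controls excluded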
AI-2 QS modul: modulates the Vibrio harveyi AI-2 quorum sensing system; Vibrio harveyi JMH597 AI-2 luminescence/OD600 ratio, 9 h; stronger effect = lower value; strain lacks LuxN and CqsS sensors; 0 = neutral-control median; activity change, % at 7.5 µM; 0.4% of 300,000 active; in the data active = activity change below about -75%, passing the limit was not always enough;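 also: luminescence divided by OD600 gain over 9 h not by final OD600 alone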
V-ATPase pHluor: yeast V-ATPase proton transport regulation by pHLuorin; S. cerevisiae, pHLuorin cytosolic pH fluorescence; response, % at 10 µM; 0.37% of 350,000 active; in the data active = response mostly above about 7.3%, no sharp cut-off; inactive = mostly below about 5.4%; also: actives read high
HIF act: HIF pathway transcriptional activation | activation, % at 7.5 µM (by protocol) | U2OS HRE-luciferase reporter, luminescence; normalized: DMSO 0%, desferrioxamine 100% | AID 1910 | 0.32% of 300,000 active;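 active = mean activation of at least 10% of the iron chelator positive control signal, with at least half of replicates also reaching 10%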
CendR NRP1 mod: alters CendR peptide binding to human NRP-1; O14786; 0.85% of 360,000 active; FAM-RPARPAR peptide binding to NRP-1, fluorescence polarization; inhibition, % at 25 µM;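 active = inhibition or corrected inhibition above about 18%, plus a signal ratio from 0.5 to 1.5, limit read from the data, passing the limit was not always enough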
T cruzi repl: blocks replication of Trypanosoma cruzi; T. cruzi beta-gal in NIH3T3, luminescence, 90 h; inhibition, % (test concentration not listed); 1.4% of 300,000 active; AID 1885;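 active = mean inhibition across valid replicates above about 55%, limit read from the data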;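 also: signal also drops with host cell toxicity which is not excluded here; 0% = plate median of DMSO wells and 100% = zero luminescence signal; higher percent means less beta-gal luminescence so fewer parasites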
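Incubation – ≥90 h infection period, 3 h prior cell attachment · System – NIH/3T3 fibroblasts plus reporter T. cruzi · Doses – compound pinned at 50 nL/well, DMSO · Read-out basis – percent inhibition of parasite-derived β-gal signal · Signal – luminescent β-galactosidase signal after 60 min lysis · Also added – 5000 T. cruzi trypomastigotes/well · Medium – Low-serum DMEM with 2% FBS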
* marks the source's active call; other numbers are inactive results.

`COc1cccc(NC(=O)CSC2=NN3CCCC(=O)N=C3S2)c1` gave Yeast superoxide 97, AI-2 QS modul -57, V-ATPase pHluor 3, HIF act -4, CendR NRP1 mod 30* and T cruzi repl -15.
For Cc1ccc(C)c(N(CC(=O)Nc2ccc(-c3nc4ccc(C)cc4s3)cc2)S(C)(=O)=O)c1 the results were Yeast superoxide 103, AI-2 QS modul 32, V-ATPase pHluor 2, HIF act 2, CendR NRP1 mod -8 and T cruzi repl 65*.
`Cc1cc(C)n(-c2ccc(C(=O)NC(C)C)cc2)n1` gave Yeast superoxide 105, AI-2 QS modul 1, V-ATPase pHluor 3, HIF act 0, CendR NRP1 mod -1 and T cruzi repl -18.
`O=C(Cn1c2[n+](c3ccc(C(F)(F)F)cc31)CCCCC2)c1cccc([N+](=O)[O-])c1` gave Yeast superoxide 100, AI-2 QS modul 24, V-ATPase pHluor 9, HIF act 0, CendR NRP1 mod -3 and T cruzi repl 4.
O=C(O)c1ccc(N/N=C/c2ccc3nccnc3c2)cc1 was read as Yeast superoxide 70, AI-2 QS modul 16, V-ATPase pHluor -4, HIF act -2, CendR NRP1 mod -4 and T cruzi repl -4.
`CN(CCc1ccccn1)Cc1ccc(Cl)cc1Cl` gave Yeast superoxide 102, AI-2 QS modul -4, V-ATPase pHluor 2, HIF act 2, CendR NRP1 mod -6 and T cruzi repl 44.
For CCOc1ccc(NC(=O)CSc2nc3nc(C)cc(C)n3n2)cc1 the results were Yeast superoxide 101, AI-2 QS modul 7, V-ATPase pHluor -2, HIF act -1, CendR NRP1 mod -2 and T cruzi repl 1.
`COc1ccccc1/C=N\Nc1cn[nH]c(=O)c1Cl` gave Yeast superoxide 97, AI-2 QS modul 15, HIF act 0, CendR NRP1 mod 4 and T cruzi repl -1.
`CC(C)NC(=S)NC(c1ccccc1)(c1ccccc1)c1ccccc1` gave Yeast superoxide 109, AI-2 QS modul 35, V-ATPase pHluor 1, HIF act -15, CendR NRP1 mod 1 and T cruzi repl 55*.
CC(=O)Nc1ccc2nc3c(=O)n(C)c(=O)n(C)c3nc2c1 was read as Yeast superoxide 90, AI-2 QS modul 1, V-ATPase pHluor -1, HIF act -14, CendR NRP1 mod 42* and T cruzi repl -5.
For N#Cc1ccc(-c2nc3cc(Cl)ccc3c(=O)n2O)cc1 the results were Yeast superoxide 91, AI-2 QS modul -60, V-ATPase pHluor -5, HIF act -17, CendR NRP1 mod -7 and T cruzi repl -11.
COc1ccccc1C(=O)C1CCCN(Cc2ccc3c(c2)OCCO3)C1 (centres undefined) was read as Yeast superoxide 88, AI-2 QS modul 3, V-ATPase pHluor 2, HIF act -1, CendR NRP1 mod 15 and T cruzi repl 46.
CCN(C(=O)CSc1nnc(-c2ccccc2Cl)n1C1CCCC1)C1CCS(=O)(=O)C1 (centres undefined) was read as Yeast superoxide 101, AI-2 QS modul 47, V-ATPase pHluor -2, HIF act 1, CendR NRP1 mod 20* and T cruzi repl 8.
`C=CCn1c(C2CC2)n[nH]c1=S` gave Yeast superoxide 87, AI-2 QS modul 19, V-ATPase pHluor -2, HIF act 0, CendR NRP1 mod 5 and T cruzi repl -13.
S=C(NCc1ccc(Cl)cc1)NCc1ccccn1 was read as Yeast superoxide 98, AI-2 QS modul -11, V-ATPase pHluor -1 and CendR NRP1 mod 5.
For CC12CCC(C(=O)N3CCN(C(c4ccccc4)c4ccccc4)CC3)(OC1=O)C2(C)C (centres undefined) the results were Yeast superoxide 111, AI-2 QS modul 15, V-ATPase pHluor -1, HIF act 0, CendR NRP1 mod -7 and T cruzi repl 56*.
O=C(Nc1ccccc1)Nc1ccccc1-n1ccnc1 was read as Yeast superoxide 143, AI-2 QS modul -3, V-ATPase pHluor -1, HIF act -1, CendR NRP1 mod 1 and T cruzi repl 61*.
